Results from ChEMBL document CHEMBL2034980, “N⁴-Phenyl-substituted 2-acetylpyridine thiosemicarbazones: cytotoxicity against human tumor cells, structure-activity relationship studies and investigation on the mechanism of action” (Bioorg Med Chem, 2012).
Active and inactive are the calls of the source.

Legend:
HeLa [1] = assay: Induction of mitotic arrest in human HeLa cells assessed as mitotic index measuring phosphohistone H3-positive cells by Hoechst 33342 staining; format: functional; details: read-out: MEC
In short: (§1)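 HeLa cells (8000/well, collagen-coated plates) were dosed in quadruplicate within 4–6 h of seeding with 10 twofold dilutions or vehicle (0.1% DMSO) for 18 h at 37 °C. Cells were fixed, stained with Hoechst 33342 and immunostained for phosphohistone H3 (Ser10) and α-tubulin, then analysed by automated imaging. Positivity threshold: mean of 28 vehicle wells +1 SD. Values reported as MDEC and EC50.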

HeLa [2] = assay: Induction of mitotic arrest in human HeLa cells assessed as reduction in tubulin intensity by Hoechst 33342 staining; format: functional; details: read-out: MEC; in short: as §1
HeLa [3] = assay: Induction of mitotic arrest in human HeLa cells assessed as reduction in cell density by immunofluorescence staining; format: functional, cell-based
In short: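 HeLa cells (8000/well), collagen-coated plates, dosed within 4-6 h of seeding in quadruplicate with 10 twofold dilutions or vehicle (DMSO 0.1% final); 18 h at 37 °C, 5% CO2. Formaldehyde fixation, Hoechst 33342 nuclear stain, anti-α-tubulin/anti-phosphohistone H3 immunostaining; automated high-content imaging. Cell density from nuclear counts; EC50 read from dose-response cell density curves.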

HeLa [4] = assay: Induction of mitotic arrest in human HeLa cells assessed as nuclear condensation by Hoechst 33342 staining; format: functional; details: read-out: MEC; in short: as §1
MCF7 [5] = assay: Induction of apoptosis in human MCF7 cells assessed as irregularities in cellular shape at 1 uM after 48 hrs by DAPI staining; format: functional, cell-based
U-87MG ATCC [6] = assay: Induction of apoptosis in human U87 cells assessed as membrane blebbing at 1 uM after 48 hrs by DAPI staining; format: functional, cell-based
MCF7 [7] = assay: Induction of apoptosis in human MCF7 cells assessed as membrane blebbing at 1 uM after 48 hrs by DAPI staining; format: functional, cell-based
T98G [8] = assay: Induction of apoptosis in human T98G cells assessed as chromatin condensation at 1 uM after 48 hrs by acridine orange/ethidium bromide staining-based microscopy; format: functional, cell-based
In short: (§2)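 After 48 h at 1 μM, cells were incubated for 15 min in serum-free medium containing 1 μg mL⁻¹ acridine orange and 1 μg mL⁻¹ ethidium bromide. The medium was removed and cells imaged by inverted fluorescence microscopy (530–650 nm). Green/orange nuclear patterns and acidic cytoplasmic vacuoles were scored.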

T98G [9] = assay: Induction of apoptosis in human T98G cells assessed as DNA fragmentation at 1 uM after 48 hrs by DAPI staining; format: functional, cell-based
In short: (§3)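 Cells were treated at 1 μM for 48 h, washed in PBS and fixed in 70% methanol for 30 min at room temperature. They were stained with 0.4 μg mL⁻¹ DAPI for 1 h in the dark, and nuclear condensation and fragmentation were scored by fluorescence microscopy (385–410 nm).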

[10] = Haemolytic activity in human RBC after 1 hr by photometry; format: ADME, cell-based; details: Erythrocyte
In short: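 Human EDTA blood was spun at 700xg for 10 min and the erythrocytes washed three times in cold PBS pH 7.4, then resuspended in it. Cells were incubated with varying compound concentrations for 1 h at 37 °C with shaking. After centrifugation, released haemoglobin was read at 540 nm to give the IC50. Mean ± SD, n = 4.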

U-87MG ATCC [11] = assay: Induction of apoptosis in human U87 cells assessed as irregularities in cellular shape at 1 uM after 48 hrs by DAPI staining; format: functional, cell-based
T98G [12] = assay: Induction of apoptosis in human T98G cells assessed as irregularities in cellular shape at 1 uM after 48 hrs by DAPI staining; format: functional, cell-based
MCF7 [13] = assay: Induction of apoptosis in human MCF7 cells assessed as cell shrinkage at 1 uM after 48 hrs by DAPI staining; format: functional, cell-based
T98G [14] = assay: Induction of apoptosis in human T98G cells assessed as cell shrinkage at 1 uM after 48 hrs by DAPI staining; format: functional, cell-based
Bos taurus [15] = species on record: Bos taurus; assay: Total inhibition of bovine brain tubulin polymerization at concentration close to compound solubility limit after 10 mins by spectrophotometry
In short: (§4)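 Bovine brain tubulin (10 μM; 1 mg mL⁻¹) in 0.8 M monosodium glutamate with 1% DMSO was pre-incubated with compound (four twofold dilutions) at 30 °C, then cooled to 0 °C for 10 min. GTP (0.4 mM) was added and the temperature raised to 37 °C while A350 was followed.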

T98G [16] = assay: Induction of apoptosis in human T98G cells assessed as appearance of autophagolysosomes at 1 uM after 48 hrs by acridine orange/ethidium bromide staining-based microscopy; format: functional, cell-based; in short: as §2
MCF7 [17] = assay: Induction of apoptosis in human MCF7 cells assessed as chromatin condensation at 1 uM after 48 hrs by DAPI staining; format: functional, cell-based; in short: as §3
T98G [18] = assay: Induction of apoptosis in human T98G cells assessed as membrane blebbing at 1 uM after 48 hrs […]; format: functional, cell-based
MCF7 [19] = assay: Induction of apoptosis in human MCF7 cells assessed as chromatin condensation at 1 uM after 48 hrs by acridine orange/ethidium bromide staining-based microscopy; format: functional, cell-based; in short: as §2
U-87MG ATCC [20] = assay: Induction of apoptosis in human U87 cells assessed as chromatin condensation at 1 uM after 48 hrs by acridine orange/ethidium bromide staining-based microscopy; format: functional, cell-based; in short: as §2
MCF7 [21] = assay: Induction of apoptosis in human MCF7 cells assessed as DNA fragmentation at 1 uM after 48 hrs by DAPI staining; format: functional, cell-based; in short: as §3
T98G [22] = assay: Cytotoxicity against human T98G cells expressing mutant p53 after 48 hrs by MTT assay; format: functional, cell-based; details: for IC50: read-out: IC50
In short: (§5)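 MTT assay. Cells were grown in DMEM with 10% FBS and penicillin/streptomycin at 37 °C under 5% CO2, seeded at 1–2×10^3 cells/well and treated 12 h later with 1×10^-12 to 1×10^-5 M ([…] from DMSO stock, final DMSO <0.5%) for 48 h. MTT was added at 0.5 mg mL⁻¹, formazan dissolved in DMSO and read at 570 nm. IC50 is the concentration giving 50% cytotoxicity. Quadruplicates, ≥3 independent experiments.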

MCF7 [23] = assay: Cytotoxicity against human MCF7 cells after 48 hrs by MTT assay; format: functional, cell-based; details: for IC50: MCF7, 48 h, read-out: IC50; in short: as §5
U-87MG ATCC [24] = assay: Induction of apoptosis in human U87 cells assessed as appearance of autophagolysosomes at 1 uM after 48 hrs by acridine orange/ethidium bromide staining-based microscopy; format: functional, cell-based; in short: as §2
U-87MG ATCC [25] = assay: Induction of apoptosis in human U87 cells assessed as chromatin condensation at 1 uM after 48 hrs by DAPI staining; format: functional, cell-based; in short: as §3
Bos taurus [26] = species on record: Bos taurus; assay: Inhibition of bovine brain tubulin polymerization at 5 to 20 uM after 10 mins by spectrophotometry; in short: as §4
U-87MG ATCC [27] = assay: Induction of apoptosis in human U87 cells assessed as cell shrinkage at 1 uM after 48 hrs by DAPI staining; format: functional, cell-based
T98G [28] = assay: Induction of apoptosis in human T98G cells assessed as chromatin condensation at 1 uM after 48 hrs by DAPI staining; format: functional, cell-based; in short: as §3
[29] = (§6) Cytotoxicity against human U87 cells expressing wild-type p53 after 48 hrs by MTT assay; format: functional, cell-based, U-87MG ATCC; details: U-87 MG, read-out: IC50; in short: as §5
U-87MG ATCC [30] = assay: as §6; format: functional, cell-based; in short: as §5
U-87MG ATCC [31] = assay: Induction of apoptosis in human U87 cells assessed as DNA fragmentation at 1 uM after 48 hrs by DAPI staining; format: functional, cell-based; in short: as §3
MCF7 [32] = assay: Induction of apoptosis in human MCF7 cells assessed as appearance of autophagolysosomes at 1 uM after 48 hrs by acridine orange/ethidium bromide staining-based microscopy; format: functional, cell-based; in short: as §2

COc1cc2c(c(OC)c1OC)-c1ccc(OC)c(=O)cc1[C@@H](NC(C)=O)CC2 [COLCHICINE]
0.01 µM: minimal effective concentration (HeLa [2]) | minimal effective concentration (HeLa [4])
30 nM: EC50 (HeLa [3])
0.02 µM: minimal effective concentration (HeLa [1])

CC(=NNC(=S)Nc1ccc(Cl)cc1)c1ccccn1 (mixture of isomers)
9200 nM: EC50 (HeLa [3])
5.8 µM: minimal effective concentration (HeLa [4])
active: Activity (MCF7 [5]) | Activity (U-87MG ATCC [6]) | Activity (MCF7 [7]) | Activity (T98G [8]) | Activity (T98G [9]) | Activity (U-87MG ATCC [11]) | Activity (T98G [12]) | Activity (MCF7 [13]) | Activity (T98G [14]) | Activity (T98G [16]) | Activity (MCF7 [17]) | Activity (T98G [18]) | Activity (MCF7 [19]) | Activity (U-87MG ATCC [20]) | Activity (MCF7 [21]) | Activity (T98G [22]) Dose-dependent effect | Activity (MCF7 [23]) Dose-dependent effect | Activity (U-87MG ATCC [24]) | Activity (U-87MG ATCC [25]) | inhibition (Bos taurus [26]) | Activity (U-87MG ATCC [27]) | Activity (T98G [28]) | Activity (U-87MG ATCC [30]) Dose-dependent effect | Activity (U-87MG ATCC [31]) | Activity (MCF7 [32])
5.9 nM: IC50 (T98G [22])
1.7 nM: IC50 [29]
3.6 µM: minimal effective concentration (HeLa [2])
> 50 µM: minimal effective concentration (HeLa [1])
> 10000 nM: IC50 [10]
inactive: inhibition (Bos taurus [15])
8.5 nM: IC50 (MCF7 [23])

CC(=NNC(=S)Nc1ccc([N+](=O)[O-])cc1)c1ccccn1 (mixture of isomers)
52 nM: IC50 (MCF7 [23])
160 nM: IC50 [29]
140 nM: IC50 (T98G [22])
> 10000 nM: IC50 [10]
active: Activity (MCF7 [5]) | Activity (U-87MG ATCC [6]) | Activity (MCF7 [7]) | Activity (T98G [8]) | Activity (T98G [9]) | Activity (U-87MG ATCC [11]) | Activity (T98G [12]) | Activity (MCF7 [13]) | Activity (T98G [14]) | Activity (T98G [16]) | Activity (MCF7 [17]) | Activity (T98G [18]) | Activity (MCF7 [19]) | Activity (U-87MG ATCC [20]) | Activity (MCF7 [21]) | Activity (T98G [22]) Dose-dependent effect | Activity (MCF7 [23]) Dose-dependent effect | Activity (U-87MG ATCC [24]) | Activity (U-87MG ATCC [25]) | Activity (U-87MG ATCC [27]) | Activity (T98G [28]) | Activity (U-87MG ATCC [30]) Dose-dependent effect | Activity (U-87MG ATCC [31]) | Activity (MCF7 [32])

CC(=NNC(S)=Nc1ccccc1Cl)c1ccccn1 (mixture of isomers)
2.6 nM: IC50 [29]
> 10000 nM: IC50 [10]
0.16 nM: IC50 (MCF7 [23])
1.1 nM: IC50 (T98G [22])
active: Activity (MCF7 [5]) | Activity (U-87MG ATCC [6]) | Activity (MCF7 [7]) | Activity (T98G [8]) | Activity (T98G [9]) | Activity (U-87MG ATCC [11]) | Activity (T98G [12]) | Activity (MCF7 [13]) | Activity (T98G [14]) | Activity (T98G [16]) | Activity (MCF7 [17]) | Activity (T98G [18]) | Activity (MCF7 [19]) | Activity (U-87MG ATCC [20]) | Activity (MCF7 [21]) | Activity (T98G [22]) Dose-dependent effect | Activity (MCF7 [23]) Dose-dependent effect | Activity (U-87MG ATCC [24]) | Activity (U-87MG ATCC [25]) | Activity (U-87MG ATCC [27]) | Activity (T98G [28]) | Activity (U-87MG ATCC [30]) Dose-dependent effect | Activity (U-87MG ATCC [31]) | Activity (MCF7 [32])
